In brackets after ≈: the same amount, converted by molar mass. Activity calls are given as the source filed them. No cut-off for these calls is given here.
Tests used:
Staphylococcus aureus [1] = test: Antibacterial activity against Staphylococcus aureus ATCC 25923 incubated after 24 hrs by resazurin dye based broth microdilution assay; format: functional; conditions: ATCC 25923, 24 h
Escherichia coli [2] = test: Antibacterial activity against Escherichia coli ATCC 35218 incubated after 24 hrs by resazurin dye based broth microdilution assay; format: functional; conditions: ATCC 35218, 24 h
Escherichia coli [3] = test: Antibacterial activity against Escherichia coli ATCC 25922 incubated after 24 hrs by resazurin dye based broth microdilution assay; format: functional; conditions: ATCC 25922, 24 h
Klebsiella pneumoniae = test: Antibacterial activity against Klebsiella pneumoniae ATCC 700603 incubated after 24 hrs by resazurin dye based broth microdilution assay; format: functional; conditions: Klebsiella pneumoniae, 700603, 24 h
Enterococcus faecalis [4] = test: Antibacterial activity against Enterococcus faecalis ATCC 29212 incubated after 24 hrs by resazurin dye based broth microdilution assay; format: functional; conditions: ATCC 29212, 24 h
Enterococcus faecalis [5] = test: Antibacterial activity against Enterococcus faecalis ATCC 51299 incubated after 24 hrs by resazurin dye based broth microdilution assay; format: functional; conditions: ATCC 51299, 24 h
Listeria monocytogenes = test: Antibacterial activity against Listeria monocytogenes ATCC 7644 incubated after 24 hrs by resazurin dye based broth microdilution assay; format: functional; conditions: ATCC 7644, 24 h
Pseudomonas aeruginosa = test: Antibacterial activity against Pseudomonas aeruginosa ATCC 27853 incubated after 24 hrs by resazurin dye based broth microdilution assay; format: functional; conditions: ATCC 27853, 24 h
Staphylococcus aureus [6] = test: Antibacterial activity against Staphylococcus aureus ATCC 25923 assessed as decrease in ATP level at […] ug/ml after 24 hrs by BacTiter-Glo reagent based bioluminescence assay; format: functional
NIH3T3 = test: Cytotoxicity against mouse NIH/3T3 cells assessed as reduction in cell proliferation after 24 hrs by MTT assay; format: cell-based; conditions: NIH3T3, 24 h
[7] = test system: Escherichia coli ATCC 25922; test: Inhibition of Escherichia coli DNA gyrase assessed as inhibition of enzyme-mediated supercoiling of relaxed pHOT1 DNA substrate at […] to […] ug/ml after 30 mins by gel electrophoresis method
[8] = Selectivity index, ratio of IC50 for mouse NIH/3T3 cells to MIC90 for Klebsiella pneumoniae ATCC 700603; format: toxicity; conditions: read-out: Selectivity Index
[9] = Selectivity index, ratio of IC50 for mouse NIH/3T3 cells to MIC90 for Listeria monocytogenes ATCC 7644; format: toxicity; conditions: read-out: Selectivity Index
[10] = test system: Escherichia coli ATCC 25922; test: Inhibition of Escherichia coli DNA gyrase assessed as inhibition of enzyme-mediated supercoiling of relaxed pHOT1 DNA substrate after 30 mins by gel electrophoresis method
Method in brief: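 E. coli DNA gyrase (1 U) was incubated with relaxed pHOT1 DNA substrate (0.25 µg) for 30 min at 37 °C. Compounds were tested at 15.6, 7.8, 3.9 and 1.95 µg/L. Controls were supercoiled DNA, relaxed DNA, relaxed DNA plus gyrase, and 1% DMSO. Supercoiling was read by agarose gel electrophoresis.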

[11] = Selectivity index, ratio of IC50 for mouse NIH/3T3 cells to MIC90 for Pseudomonas aeruginosa ATCC 27853; format: toxicity; conditions: read-out: Selectivity Index

Structure (SMILES)	MIC90 (Staphylococcus aureus [1]) [mg/L]	MIC90 (Escherichia coli [2]) [mg/L]	MIC90 (Escherichia coli [3]) [mg/L]	MIC90 (Klebsiella pneumoniae) [mg/L]	MIC90 (Enterococcus faecalis [4]) [mg/L]	MIC90 (Enterococcus faecalis [5]) [mg/L]	MIC90 (Listeria monocytogenes) [mg/L]	MIC90 (Pseudomonas aeruginosa) [mg/L]	Activity (Staphylococcus aureus [6])	IC50 (NIH3T3) [mg/L]	inhibition [7]	selectivity ratio [8]	selectivity ratio [9]	inhibition [10]	selectivity ratio [11]
CCOC(=O)c1cn(-c2ccc(F)cc2F)c2nc(Sc3nc4ccccc4[nH]3)c(F)cc2c1=O	125 (≈ 252 µM)	125 (≈ 252 µM)	62.5 (≈ 126 µM)	125 (≈ 252 µM)	125 (≈ 252 µM)	62.5 (≈ 126 µM)	125 (≈ 252 µM)	125 (≈ 252 µM)	–	–	–	–	–	–	–
O=C(O)c1cn(-c2ccc(F)cc2F)c2nc(Sc3nc4ccccc4[nH]3)c(F)cc2c1=O	7.8 (≈ 16.7 µM)	15.6 (≈ 33.3 µM)	15.6 (≈ 33.3 µM)	31.2 (≈ 66.7 µM)	15.6 (≈ 33.3 µM)	31.2 (≈ 66.7 µM)	31.2 (≈ 66.7 µM)	31.2 (≈ 66.7 µM)	–	–	–	–	–	–	–
CCOC(=O)c1cn(-c2ccc(F)cc2F)c2nc(Sc3nc4cc([N+](=O)[O-])ccc4[nH]3)c(F)cc2c1=O	125 (≈ 231 µM)	125 (≈ 231 µM)	250 (≈ 462 µM)	125 (≈ 231 µM)	250 (≈ 462 µM)	250 (≈ 462 µM)	125 (≈ 231 µM)	125 (≈ 231 µM)	–	–	–	–	–	–	–
O=C(O)c1cn(C2CC2)c2cc(N3CCNCC3)c(F)cc2c1=O [CIPROFLOXACIN]	≤ 1.95	≤ 1.95	≤ 1.95	≤ 1.95	≤ 1.95	≤ 1.95	3.9 (≈ 11.8 µM)	≤ 1.95	Active	306 (≈ 923 µM)	–	–	–	–	–
CCOC(=O)c1cn(-c2ccc(F)cc2F)c2nc(Sc3nc4ccccc4s3)c(F)cc2c1=O	62.5 (≈ 122 µM)	125 (≈ 243 µM)	125 (≈ 243 µM)	125 (≈ 243 µM)	125 (≈ 243 µM)	125 (≈ 243 µM)	125 (≈ 243 µM)	125 (≈ 243 µM)	–	–	–	–	–	–	–
N[C@@H]1[C@H]2CN(c3nc4c(cc3F)c(=O)c(C(=O)O)cn4-c3ccc(F)cc3F)C[C@@H]12 [TROVAFLOXACIN]	≤ 1.95	≤ 1.95	≤ 1.95	≤ 1.95	≤ 1.95	≤ 1.95	≤ 1.95	≤ 1.95	Active	244 (≈ 587 µM)	Active	–	–	–	–
O=C(O)c1cn(-c2ccc(F)cc2F)c2nc(Sc3nc4ccccc4s3)c(F)cc2c1=O	15.6 (≈ 32.1 µM)	31.2 (≈ 64.4 µM)	31.2 (≈ 64.4 µM)	31.2 (≈ 64.4 µM)	31.2 (≈ 64.4 µM)	62.5 (≈ 129 µM)	31.2 (≈ 64.4 µM)	31.2 (≈ 64.4 µM)	–	–	–	–	–	–	–
Cc1ccc2[nH]c(Sc3nc4c(cc3F)c(=O)c(C(=O)O)cn4-c3ccc(F)cc3F)nc2c1	3.9 (≈ 8.08 µM)	3.9 (≈ 8.08 µM)	7.8 (≈ 16.2 µM)	31.2 (≈ 64.8 µM)	31.2 (≈ 64.8 µM)	31.2 (≈ 64.8 µM)	31.2 (≈ 64.8 µM)	15.6 (≈ 32.3 µM)	–	–	–	–	–	–	–
COc1c(N2C[C@@H]3CCCN[C@@H]3C2)c(F)cc2c(=O)c(C(=O)O)cn(C3CC3)c12 [MOXIFLOXACIN]	≤ 1.95	≤ 1.95	≤ 1.95	3.9 (≈ 9.72 µM)	≤ 1.95	≤ 1.95	3.9 (≈ 9.72 µM)	3.9 (≈ 9.72 µM)	–	380 (≈ 946 µM)	Active	–	–	–	–
O=C(O)c1cn(-c2ccc(F)cc2F)c2nc(Sc3nc4cc(Cl)ccc4[nH]3)c(F)cc2c1=O	7.8 (≈ 15.5 µM)	15.6 (≈ 31 µM)	15.6 (≈ 31 µM)	31.2 (≈ 62.1 µM)	31.2 (≈ 62.1 µM)	31.2 (≈ 62.1 µM)	15.6 (≈ 31 µM)	31.2 (≈ 62.1 µM)	–	–	–	–	–	–	–
CCOC(=O)c1cn(-c2ccc(F)cc2F)c2nc(Sc3nc4cc(C)ccc4[nH]3)c(F)cc2c1=O	62.5 (≈ 122 µM)	250 (≈ 490 µM)	125 (≈ 245 µM)	125 (≈ 245 µM)	125 (≈ 245 µM)	250 (≈ 490 µM)	125 (≈ 245 µM)	62.5 (≈ 122 µM)	–	–	–	–	–	–	–
CCOC(=O)c1cn(-c2ccc(F)cc2F)c2nc(N3CCN(CCCN(C)C)CC3)c(F)cc2c1=O	62.5 (≈ 121 µM)	125 (≈ 242 µM)	125 (≈ 242 µM)	250 (≈ 483 µM)	125 (≈ 242 µM)	62.5 (≈ 121 µM)	125 (≈ 242 µM)	125 (≈ 242 µM)	–	–	–	–	–	–	–
CCOC(=O)c1cn(-c2ccc(F)cc2F)c2nc(Sc3nc4cc(Cl)ccc4[nH]3)c(F)cc2c1=O	62.5 (≈ 118 µM)	125 (≈ 235 µM)	62.5 (≈ 118 µM)	125 (≈ 235 µM)	125 (≈ 235 µM)	125 (≈ 235 µM)	62.5 (≈ 118 µM)	125 (≈ 235 µM)	–	–	–	–	–	–	–
O=C(O)c1cn(-c2ccc(F)cc2F)c2nc(Sc3nc4cc([N+](=O)[O-])ccc4[nH]3)c(F)cc2c1=O	1.95 (≈ 3.8 µM)	3.9 (≈ 7.6 µM)	3.9 (≈ 7.6 µM)	15.6 (≈ 30.4 µM)	7.8 (≈ 15.2 µM)	15.6 (≈ 30.4 µM)	15.6 (≈ 30.4 µM)	15.6 (≈ 30.4 µM)	Active	122 (≈ 237 µM)	–	8	8	Dose-dependent effect	8

Source: ChEMBL document CHEMBL3994650, “New 1,4-dihydro[1,8]naphthyridine derivatives as DNA gyrase inhibitors” (Bioorg Med Chem Lett, 2017)
